Assay results from ChEMBL document CHEMBL1157352, “Potent, Plasmodium-selective farnesyltransferase inhibitors that arrest the growth of malaria parasites: structure-activity relationships of ethylenediamine-analogue scaffolds and homology model validation” (J Med Chem, 2008).

How the values were obtained:
[1] = test system: Plasmodium falciparum; experiment: Antimalarial activity in Plasmodium falciparum 3D7 infected erythrocytes as [3H]hypoxanthine uptake; type: functional; conditions: 3D7, 72 h, read-out: ED50 (the source's name)
Summary of the method: (§1)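 Parasites kept per Trager–Jensen in RPMI-1640 with 2 mM L-glutamine, 25 mM HEPES, 33 mM NaHCO3, gentamicin, 20% heat-inactivated human A+ plasma. Compound in DMSO added to culture at 0.5% parasitemia and hematocrit; 37 °C, 5% CO2/5% O2/90% N2, 48 h. [8-3H]hypoxanthine (0.3 µCi) added for a further 24 h, then harvested and scintillation-counted. Uninfected-RBC background subtracted; DMSO vehicle taken as 100% growth. ED50 by linear regression.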

[2] = test system: Plasmodium falciparum; experiment: Inhibition of Plasmodium falciparum PFT at 50 nM
[3] = test system: Plasmodium falciparum; experiment: Inhibition of Plasmodium falciparum PFT at 5 nM
[4] = test system: Plasmodium falciparum; experiment: Antimalarial activity in Plasmodium falciparum K1 infected erythrocytes by [3H]hypoxanthine uptake; type: functional; conditions: K1, 72 h, read-out: ED50 (the source's name); summary of the method: as §1
[5] = Inhibition of rat PFT by scintillation proximity assay
[6] = Inhibition of Plasmodium falciparum PFT
[7] = Selectivity for Plasmodium falciparum PFT over rat PFT

| SMILES | EC50 [1] [nM] | inhibition [2] [%] | inhibition [3] [%] | EC50 [4] [nM] | IC50 [5] [nM] | IC50 [6] [nM] | Selectivity ratio [7] |
| --- | --- | --- | --- | --- | --- | --- | --- |
| Cn1cnc(S(=O)(=O)N(CC2CCN(c3ncccn3)CC2)[C@H]2CCC[C@@H]2N(Cc2cncn2C)c2ccc(C#N)cc2)c1 (racemic) | 2600 | 28 | 12 | 750 |  |  |  |
| Cc1ccccc1CN(CCN(Cc1cncn1C)c1ccc(C#N)cc1)S(=O)(=O)c1cn(C)cn1 |  | 99 | 95 |  |  |  |  |
| Cn1cnc(S(=O)(=O)N(Cc2ccccc2)[C@H]2CC[C@@H](N(Cc3cncn3C)c3ccc(C#N)cc3)C2)c1 (racemic) | 700 | 40 | 4 |  |  |  |  |
| Cn1cnc(S(=O)(=O)N(CCN(Cc2cncn2C)c2ccc(C#N)cc2)Cc2ccccc2)c1 |  | 98 | 86 |  |  |  |  |
| Cc1ccccc1CN([C@@H]1CCC[C@@H]1N(Cc1cncn1C)c1ccc(C#N)cc1)S(=O)(=O)c1cn(C)cn1 (racemic) | 2800 | 17 | 16 | 2800 |  |  |  |
| Cn1cnc(S(=O)(=O)N(CC2CCN(c3ncccn3)CC2)[C@@H]2CCC[C@@H]2N(Cc2cncn2C)c2ccc(C#N)cc2)c1 (racemic) | 3000 | 0 | 10 | 2500 |  |  |  |
| Cc1ccccc1CN([C@H]1CC[C@@H](N(Cc2cncn2C)c2ccc(C#N)cc2)C1)S(=O)(=O)c1cn(C)cn1 (racemic) | 2400 | 24 |  | 2600 |  |  |  |
| Cn1cnc(S(=O)(=O)N(CCN(Cc2cncn2C)c2ccc(C#N)cc2)Cc2ccsc2)c1 | 150 | 100 | 91 | 240 |  |  |  |
| Cn1cnc(S(=O)(=O)N(CC2CCN(c3ncccn3)CC2)CC(C)(C)N(Cc2cncn2C)c2ccc(C#N)cc2)c1 |  | 100 | 93 |  |  |  |  |
| Cn1cnc(S(=O)(=O)N(CCCN(Cc2cncn2C)c2ccc(C#N)cc2)CC2CCN(c3ncccn3)CC2)c1 |  | 93 | 62 |  |  |  |  |
| Cn1cnc(S(=O)(=O)N(CC2CCN(C(=O)OC(C)(C)C)CC2)CC(C)(C)N(Cc2cncn2C)c2ccc(C#N)cc2)c1 |  | 87 |  |  | 150 | 1.1 | 136 |
| Cn1cnc(S(=O)(=O)N(CC2CCN(c3ncccn3)CC2)[C@@H]2CC[C@@H](N(Cc3cncn3C)c3ccc(C#N)cc3)C2)c1 (racemic) | 2600 | 38 |  | 1500 |  |  |  |
| Cn1cnc(S(=O)(=O)N(Cc2ccccc2)[C@H]2CC[C@H](N(Cc3cncn3C)c3ccc(C#N)cc3)CC2)c1 |  | 73 |  |  |  |  |  |
| Cc1ccccc1CN(CC(C)(C)N(Cc1cncn1C)c1ccc(C#N)cc1)S(=O)(=O)c1cn(C)cn1 |  | 98 | 91 |  |  |  |  |
| Cn1cnc(S(=O)(=O)N(Cc2ccccc2)[C@H]2CCC[C@@H]2N(Cc2cncn2C)c2ccc(C#N)cc2)c1 (racemic) | 3100 | 42 | 20 | 2350 |  |  |  |
| Cc1ccccc1CN([C@H]1CCC[C@@H]1N(Cc1cncn1C)c1ccc(C#N)cc1)S(=O)(=O)c1cn(C)cn1 (racemic) | 3000 | 35 | 12 | 3200 |  |  |  |
| Cn1cnc(S(=O)(=O)N(CCN(Cc2cncn2C)c2ccc(C#N)cc2)CC2CCN(c3ncccn3)CC2)c1 |  | 96 | 74 |  |  |  |  |
| Cn1cnc(S(=O)(=O)N(CC2CCN(C(=O)OC(C)(C)C)CC2)[C@@H]2CCC[C@@H]2N(Cc2cncn2C)c2ccc(C#N)cc2)c1 (racemic) |  | 2 | 3 | 1250 | > 1000 | 350 | > 2.9 |
| Cn1cnc(S(=O)(=O)N(CCCN(Cc2cncn2C)c2ccc(C#N)cc2)Cc2ccsc2)c1 |  | 73 | 18 |  |  |  |  |
| Cn1cnc(S(=O)(=O)N(Cc2ccsc2)[C@H]2CC[C@@H](N(Cc3cncn3C)c3ccc(C#N)cc3)C2)c1 (racemic) | 2400 | 15 |  | 2500 |  |  |  |

| SMILES | EC50 [1] [nM] | inhibition [2] [%] | inhibition [3] [%] | EC50 [4] [nM] | IC50 [5] [nM] | IC50 [6] [nM] | Selectivity ratio [7] |
| --- | --- | --- | --- | --- | --- | --- | --- |
| Cn1cnc(S(=O)(=O)N(Cc2ccsc2)[C@@H]2CC[C@@H](N(Cc3cncn3C)c3ccc(C#N)cc3)C2)c1 (racemic) | 1500 | 56 |  | 1200 |  |  |  |
| Cn1cnc(S(=O)(=O)N(Cc2ccccc2)[C@H]2CC[C@@H](N(Cc3cncn3C)c3ccc(C#N)cc3)CC2)c1 |  | 23 |  | 2750 |  |  |  |
| Cn1cnc(S(=O)(=O)N(Cc2ccsc2)CC(C)(C)N(Cc2cncn2C)c2ccc(C#N)cc2)c1 | 2450 | 70 |  |  |  |  |  |
| Cn1cnc(S(=O)(=O)N(CCCN(Cc2cncn2C)c2ccc(C#N)cc2)Cc2ccccc2)c1 |  | 71 | 16 | 2650 |  |  |  |
| Cn1cnc(S(=O)(=O)N(Cc2ccccc2)[C@@H]2CCC[C@@H]2N(Cc2cncn2C)c2ccc(C#N)cc2)c1 (racemic) | > 5000 | 0 | 0 |  |  |  |  |
| Cc1ccccc1CN(CCCN(Cc1cncn1C)c1ccc(C#N)cc1)S(=O)(=O)c1cn(C)cn1 |  | 76 | 24 |  |  |  |  |
| Cn1cnc(S(=O)(=O)N(CC2CCN(C(=O)OC(C)(C)C)CC2)[C@H]2CC[C@@H](N(Cc3cncn3C)c3ccc(C#N)cc3)C2)c1 (racemic) | 300 | 83 | 33 | 125 |  |  |  |
| Cn1cnc(S(=O)(=O)N(Cc2ccccc2)[C@@H]2CC[C@@H](N(Cc3cncn3C)c3ccc(C#N)cc3)C2)c1 (racemic) | 340 | 93 | 65 | 145 |  |  |  |
| Cn1cnc(S(=O)(=O)N(CCN(Cc2cncn2C)c2ccc(C#N)cc2)CC2CCN(C(=O)OC(C)(C)C)CC2)c1 |  | 96 | 81 |  | 140 |  | 117 |
| Cn1cnc(S(=O)(=O)N(CCCN(Cc2cncn2C)c2ccc(C#N)cc2)CC2CCN(C(=O)OC(C)(C)C)CC2)c1 |  | 94 | 73 |  |  | 1 |  |
| Cn1cnc(S(=O)(=O)N(Cc2ccsc2)[C@@H]2CCC[C@@H]2N(Cc2cncn2C)c2ccc(C#N)cc2)c1 (racemic) | > 5000 | 9 | 0 | 4200 |  |  |  |
| Cn1cnc(S(=O)(=O)N(CC2CCN(C(=O)OC(C)(C)C)CC2)[C@H]2CCC[C@@H]2N(Cc2cncn2C)c2ccc(C#N)cc2)c1 (racemic) | 2650 | 82 | 41 |  | > 1000 | 10 | > 100 |
| Cc1ccccc1CN([C@@H]1CC[C@@H](N(Cc2cncn2C)c2ccc(C#N)cc2)C1)S(=O)(=O)c1cn(C)cn1 (racemic) | 2400 | 33 |  | 2200 |  |  |  |
| Cn1cnc(S(=O)(=O)N(CC2CCN(C(=O)OC(C)(C)C)CC2)[C@H]2CC[C@H](N(Cc3cncn3C)c3ccc(C#N)cc3)CC2)c1 |  | 0 |  | 1200 |  |  |  |
| Cn1cnc(S(=O)(=O)N(Cc2ccsc2)[C@H]2CCC[C@@H]2N(Cc2cncn2C)c2ccc(C#N)cc2)c1 (racemic) | 2700 | 57 | 11 | 2700 |  |  |  |
| Cn1cnc(S(=O)(=O)N(CC2CCN(c3ncccn3)CC2)[C@H]2CC[C@@H](N(Cc3cncn3C)c3ccc(C#N)cc3)C2)c1 (racemic) | 600 | 6 |  | 720 |  |  |  |
| Cn1cnc(S(=O)(=O)N(Cc2ccccc2)CC(C)(C)N(Cc2cncn2C)c2ccc(C#N)cc2)c1 |  | 100 | 88 |  |  |  |  |
| Cn1cnc(S(=O)(=O)N(CC2CCN(C(=O)OC(C)(C)C)CC2)[C@H]2CC[C@@H](N(Cc3cncn3C)c3ccc(C#N)cc3)CC2)c1 |  | 0 |  | 650 |  |  |  |
| Cn1cnc(S(=O)(=O)N(CC2CCN(C(=O)OC(C)(C)C)CC2)[C@@H]2CC[C@@H](N(Cc3cncn3C)c3ccc(C#N)cc3)C2)c1 (racemic) | 310 | 97 | 86 |  |  | 3.1 |  |
